Test results as given in ChEMBL document CHEMBL1255409, “In vitro activity of ceftaroline against 623 diverse strains of anaerobic bacteria” (2010).
≈ marks a conversion by molar mass, not a printed value.

Tests used:
[1] = test system: Clostridium hathewayi; test: Antimicrobial activity against Clostridium hathewayi under anaerobic conditions after 44 hrs by CLSI-M11-47 protocol based agar dilution method; type: functional; details: Hungatella hathewayi
Method in brief: (§1)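 Reference agar dilution per CLSI M11-A7 with plates made on test day. Clinical isolates were stored at −70°C in 20% skim milk, subcultured twice, and 48-h cell paste was suspended in brucella broth to 0.5 McFarland. About 10^5 CFU/spot was applied with a Steers replicator. Plates were incubated 44 h at 37°C anaerobically. MIC was the lowest concentration giving complete inhibition or marked growth reduction versus the drug-free control.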

[2] = test system: Eubacterium contortum; test: Antimicrobial activity against Eubacterium contortum under anaerobic conditions after 44 hrs by CLSI-M11-47 protocol based agar dilution method; type: functional; details: Faecalicatena contorta; method in brief: as §1
[3] = test system: Clostridioides difficile; test: Antimicrobial activity against Clostridium difficile under anaerobic conditions after 44 hrs by CLSI-M11-47 protocol based agar dilution method; type: functional; method in brief: as §1
[4] = test system: Prevotella bergensis; test: Antimicrobial activity against Prevotella bergensis under anaerobic conditions after 44 hrs by CLSI-M11-47 protocol based agar dilution method; type: functional; details: Hallella bergensis
Method in brief: (§2)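 Clinical isolates were stored at −70°C in 20% skim milk and identified phenotypically or by partial 16S rRNA sequencing. Each strain was subcultured twice from frozen stock. Cell paste from 48-h cultures was suspended in brucella broth to a 0.5 McFarland standard. About 10^5 CFU per spot were applied by Steers replicator to agar dilution plates prepared on the day of testing. Plates were incubated 44 h at 37°C in an anaerobic chamber. MIC was taken as the lowest concentration giving complete inhibition or marked reduction of growth versus the drug-free control.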

[5] = test system: Actinomyces israelii; test: Antimicrobial activity against Actinomyces israelii under anaerobic conditions after 44 hrs by CLSI-M11-47 protocol based agar dilution method; type: functional; method in brief: as §1
[6] = test system: Prevotella oris; test: Antimicrobial activity against Prevotella oris under anaerobic conditions after 44 hrs by CLSI-M11-47 protocol based agar dilution method; type: functional; details: Segatella oris; method in brief: as §2
[7] = test system: Slackia exigua; test: Antimicrobial activity against Slackia exigua under anaerobic conditions after 44 hrs by CLSI-M11-47 protocol based agar dilution method; type: functional; method in brief: as §2
[8] = test system: Clostridium paraputrificum; test: Antimicrobial activity against Clostridium paraputrificum under anaerobic conditions after 44 hrs by CLSI-M11-47 protocol based agar dilution method; type: functional; method in brief: as §1
[9] = test system: Veillonella; test: Antimicrobial activity against Veillonella spp. under anaerobic conditions after 44 hrs by CLSI-M11-47 protocol based agar dilution method; type: functional; method in brief: as §2
[10] = test system: Eubacterium cylindroides; test: Antimicrobial activity against Eubacterium cylindroides under anaerobic conditions after 44 hrs by CLSI-M11-47 protocol based agar dilution method; type: functional; details: Faecalitalea cylindroides; method in brief: as §1
[11] = test system: Lacrimispora sphenoides; test: Antimicrobial activity against Clostridium sphenoides under anaerobic conditions after 44 hrs by CLSI-M11-47 protocol based agar dilution method; type: functional; method in brief: as §1
[12] = test system: Finegoldia magna; test: Antimicrobial activity against Finegoldia magna under anaerobic conditions after 44 hrs by CLSI-M11-47 protocol based agar dilution method; type: functional; method in brief: as §1
[13] = test system: Bacteroides fragilis; test: Antimicrobial activity against Bacteroides fragilis spp. under anaerobic conditions after 44 hrs by CLSI-M11-47 protocol based agar dilution method; type: functional; method in brief: as §1
[14] = test system: Actinomyces neuii subsp. anitratus; test: Antimicrobial activity against Actinomyces neuii subsp. anitratus under anaerobic conditions after 44 hrs by CLSI-M11-47 protocol based agar dilution method; type: functional, Winkia neuii subsp. anitrata; details: Winkia neuii; method in brief: as §1
[15] = test system: Atopobium parvulum; test: Antimicrobial activity against Atopobium parvulum under anaerobic conditions after 44 hrs by CLSI-M11-47 protocol based agar dilution method; type: functional; details: Lancefieldella parvula; method in brief: as §1
[16] = test system: Propionibacterium avidum; test: Antimicrobial activity against Propionibacterium avidum under anaerobic conditions after 44 hrs by CLSI-M11-47 protocol based agar dilution method; type: functional; details: Cutibacterium avidum; method in brief: as §2
[17] = test system: Fusobacterium nucleatum; test: Antimicrobial activity against Fusobacterium nucleatum under anaerobic conditions after 44 hrs by CLSI-M11-47 protocol based agar dilution method; type: functional; method in brief: as §2
[18] = test system: Mogibacterium timidum; test: Antimicrobial activity against Mogibacterium timidum under anaerobic conditions after 44 hrs by CLSI-M11-47 protocol based agar dilution method; type: functional; method in brief: as §2
[19] = test system: Anaerococcus vaginalis; test: Antimicrobial activity against Anaerococcus vaginalis under anaerobic conditions after 44 hrs by CLSI-M11-47 protocol based agar dilution method; type: functional; method in brief: as §1
[20] = test system: Prevotella buccae; test: Antimicrobial activity against Prevotella buccae under anaerobic conditions after 44 hrs by CLSI-M11-47 protocol based agar dilution method; type: functional; details: Segatella buccae; method in brief: as §2
[21] = test system: Eubacterium limosum; test: Antimicrobial activity against Eubacterium limosum under anaerobic conditions after 44 hrs by CLSI-M11-47 protocol based agar dilution method; type: functional; method in brief: as §1
[22] = test system: [Clostridium] innocuum; test: Antimicrobial activity against Clostridium […] under anaerobic conditions after 44 hrs by CLSI-M11-47 protocol based agar dilution method; type: functional; method in brief: as §1
[23] = test system: Schaalia odontolytica; test: Antimicrobial activity against Actinomyces odontolyticus under anaerobic conditions after 44 hrs by CLSI-M11-47 protocol based agar dilution method; type: functional; method in brief: as §1
[24] = test system: Eggerthella lenta; test: Antimicrobial activity against Eggerthella lenta under anaerobic conditions after 44 hrs by CLSI-M11-47 protocol based agar dilution method; type: functional; method in brief: as §1
[25] = test system: Thomasclavelia ramosa; test: Antimicrobial activity against Clostridium ramosum under anaerobic conditions after 44 hrs by CLSI-M11-47 protocol based agar dilution method; type: functional; method in brief: as §1
[26] = test system: Peptoniphilus lacrimalis; test: Antimicrobial activity against Peptoniphilus lacrimalis under anaerobic conditions after 44 hrs by CLSI-M11-47 protocol based agar dilution method; type: functional; method in brief: as §2
[27] = test system: Eubacterium saburreum; test: Antimicrobial activity against Eubacterium saburreum under anaerobic conditions after 44 hrs by CLSI-M11-47 protocol based agar dilution method; type: functional; details: Lachnoanaerobaculum saburreum; method in brief: as §1
[28] = test system: Clostridium glycolicum; test: Antimicrobial activity against Clostridium glycolicum under anaerobic conditions after 44 hrs by CLSI-M11-47 protocol based agar dilution method; type: functional; details: Terrisporobacter glycolicus; method in brief: as §1
[29] = test system: Anaerococcus murdochii; test: Antimicrobial activity against Anaerococcus murdochii under anaerobic conditions after 44 hrs by CLSI-M11-47 protocol based agar dilution method; type: functional; method in brief: as §1
[30] = test system: Schaalia meyeri; test: Antimicrobial activity against Actinomyces meyeri under anaerobic conditions after 44 hrs by CLSI-M11-47 protocol based agar dilution method; type: functional; method in brief: as §1
[31] = test system: Anaerococcus; test: Antimicrobial activity against Anaerococcus sp. under anaerobic conditions after 44 hrs by CLSI-M11-47 protocol based agar dilution method; type: functional; method in brief: as §1
[32] = test system: Prevotella intermedia; test: Antimicrobial activity against Prevotella intermedia under anaerobic conditions after 44 hrs by CLSI-M11-47 protocol based agar dilution method; type: functional; method in brief: as §2

`Cc1ncc([N+](=O)[O-])n1CCO` [METRONIDAZOLE] was tested, and the MIC50 [1] was 0.06 µg/mL (≈ 0.351 µM), the MIC90 [1] was 0.25 µg/mL (≈ 1.46 µM) and the MIC50 [2] was 0.5 µg/mL (≈ 2.92 µM). It also gave an MIC90 [2] of 1 µg/mL (≈ 5.84 µM), an MIC50 [3] of 0.5 µg/mL (≈ 2.92 µM) and an MIC90 [3] of 4 µg/mL (≈ 23.4 µM). The MIC50 [4] was 0.5 µg/mL (≈ 2.92 µM), the MIC90 [4] was 2 µg/mL (≈ 11.7 µM) and the MIC50 [5] was greater than 32 µg/mL. The MIC90 [5] was greater than 32 µg/mL, the MIC50 [6] was 0.5 µg/mL (≈ 2.92 µM) and the MIC90 [6] was 2 µg/mL (≈ 11.7 µM). For the same molecule, the MIC50 [7] was 0.5 µg/mL (≈ 2.92 µM), the MIC90 [7] was 1 µg/mL (≈ 5.84 µM) and the MIC50 [8] was 0.5 µg/mL (≈ 2.92 µM). It also gave an MIC90 [8] of 4 µg/mL (≈ 23.4 µM), an MIC50 [9] of 2 µg/mL (≈ 11.7 µM) and an MIC90 [9] of 8 µg/mL (≈ 46.7 µM). For the same molecule, the MIC50 [10] was 0.5 µg/mL (≈ 2.92 µM), the MIC90 [10] was 1 µg/mL (≈ 5.84 µM) and the MIC50 [11] was 0.5 µg/mL (≈ 2.92 µM). For the same molecule, the MIC90 [11] was 4 µg/mL (≈ 23.4 µM), the MIC50 [12] was 0.5 µg/mL (≈ 2.92 µM) and the MIC90 [12] was 1 µg/mL (≈ 5.84 µM). It also gave an MIC50 [13] of 1 µg/mL (≈ 5.84 µM), an MIC90 [13] of 2 µg/mL (≈ 11.7 µM) and an MIC50 [14] greater than 32 µg/mL. It also gave an MIC90 [14] greater than 32 µg/mL, an MIC50 [15] of 0.5 µg/mL (≈ 2.92 µM) and an MIC90 [15] of 1 µg/mL (≈ 5.84 µM). For the same molecule, the MIC50 [16] was greater than 32 µg/mL, the MIC90 [16] was greater than 31 µg/mL and the MIC50 [17] was no more than 0.03 µg/mL. For the same molecule, the MIC90 [17] was 0.25 µg/mL (≈ 1.46 µM), the MIC50 [18] was 0.5 µg/mL (≈ 2.92 µM) and the MIC90 [18] was 1 µg/mL (≈ 5.84 µM). For the same molecule, the MIC50 [19] was 1 µg/mL (≈ 5.84 µM), the MIC90 [19] was 4 µg/mL (≈ 23.4 µM) and the MIC50 [20] was 0.5 µg/mL (≈ 2.92 µM). It also gave an MIC90 [20] of 1 µg/mL (≈ 5.84 µM), an MIC50 [21] of 0.5 µg/mL (≈ 2.92 µM) and an MIC90 [21] of 1 µg/mL (≈ 5.84 µM). The MIC50 [22] was 1 µg/mL (≈ 5.84 µM), the MIC90 [22] was 4 µg/mL (≈ 23.4 µM) and the MIC50 [23] was greater than 32 µg/mL. The MIC90 [23] was greater than 32 µg/mL, the MIC50 [24] was 1 µg/mL (≈ 5.84 µM) and the MIC90 [24] was 1 µg/mL (≈ 5.84 µM). The MIC50 [25] was 1 µg/mL (≈ 5.84 µM), the MIC90 [25] was 1 µg/mL (≈ 5.84 µM) and the MIC50 [26] was 1 µg/mL (≈ 5.84 µM). For the same molecule, the MIC90 [26] was 4 µg/mL (≈ 23.4 µM), the MIC50 [27] was 0.5 µg/mL (≈ 2.92 µM) and the MIC90 [27] was 1 µg/mL (≈ 5.84 µM). It also gave an MIC50 [28] of 0.5 µg/mL (≈ 2.92 µM), an MIC90 [28] of 4 µg/mL (≈ 23.4 µM) and an MIC50 [29] of 1 µg/mL (≈ 5.84 µM). The MIC90 [29] was 4 µg/mL (≈ 23.4 µM), the MIC50 [30] was greater than 32 µg/mL and the MIC90 [30] was greater than 32 µg/mL. For the same molecule, the MIC50 [31] was 1 µg/mL (≈ 5.84 µM), the MIC90 [31] was 4 µg/mL (≈ 23.4 µM) and the MIC50 [32] was 0.25 µg/mL (≈ 1.46 µM). The MIC90 [32] was 1 µg/mL (≈ 5.84 µM).
